Key:
Amaranthus retroflexus [1] = assay: Herbicidal activity against Amaranthus retroflexus assessed as growth inhibition at 150 g/ha postemergence treatment measured after 15 days by Greenhouse test; assay type: functional; details: post-emergence, 360 h, read-out: GI
Summary of the method: (§1)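 Test compounds were made up as 100 g/L emulsifiable concentrates (DMF solvent, Tween-80 emulsifier) and diluted with water. About 20 seeds were sown 1–3 cm deep in clay soil (pH 6.5, 1.6% organic matter) in 9.5 cm pots, kept at 15–30 °C and 50% RH. Postemergence spray was applied to dicots at the 2-leaf stage and monocots at the 1-leaf stage. Controls were untreated and solvent-treated. Injury was scored visually at 15 days, with three replicates.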

Echinochloa crus-galli [2] = assay: Herbicidal activity against Echinochloa crus-galli (barnyard grass) assessed as growth inhibition at 37.5 g/ha postemergence treatment measured after 15 days by Greenhouse test; assay type: functional; details: post-emergence, 360 h, read-out: GI
Summary of the method: (§2)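 Postemergence greenhouse pot test. About 20 seeds per pot, sown 1-3 cm deep in clay soil (pH 6.5, 1.6% organic matter). Plants grown at 15-30 °C and 50% relative humidity. Compounds were made up as 100 g/L emulsifiable concentrates in DMF with Tween-80, then diluted in water. Dicots were sprayed at the 2-leaf stage and monocots at the 1-leaf stage. Controls were untreated and solvent-treated. Injury was scored visually after 15 days, three replicates per treatment.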

Digitaria sanguinalis [3] = assay: Herbicidal activity against Digitaria sanguinalis (hairy crabgrass) assessed as growth inhibition at 75 g/ha postemergence treatment measured after 15 days by Greenhouse test; assay type: functional; details: post-emergence, 360 h, read-out: GI; summary of the method: as §2
Setaria faberi [4] = assay: Herbicidal activity against Setaria faberi (Giant Foxtail) assessed as growth inhibition at 37.5 g/ha postemergence treatment measured after 15 days by Greenhouse test; assay type: functional; details: post-emergence, 360 h, read-out: GI; summary of the method: as §2
Digitaria sanguinalis [5] = assay: Herbicidal activity against Digitaria sanguinalis (hairy crabgrass) assessed as growth inhibition at 150 g/ha postemergence treatment measured after 15 days by Greenhouse test; assay type: functional; details: post-emergence, 360 h, read-out: GI; summary of the method: as §1
Digitaria sanguinalis [6] = assay: Herbicidal activity against Digitaria sanguinalis (hairy crabgrass) assessed as growth inhibition at 37.5 g/ha postemergence treatment measured after 15 days by Greenhouse test; assay type: functional; details: post-emergence, 360 h, read-out: GI; summary of the method: as §2
Amaranthus retroflexus [7] = assay: Herbicidal activity against Amaranthus retroflexus assessed as growth inhibition at 37.5 g/ha postemergence treatment measured after 15 days by Greenhouse test; assay type: functional; details: post-emergence, 360 h, read-out: GI; summary of the method: as §2
Echinochloa crus-galli [8] = assay: Herbicidal activity against Echinochloa crus-galli (barnyard grass) assessed as growth inhibition at 75 g/ha postemergence treatment measured after 15 days by Greenhouse test; assay type: functional; details: post-emergence, 360 h, read-out: GI; summary of the method: as §2
Eclipta prostrata [9] = assay: Herbicidal activity against Eclipta prostrata assessed as growth inhibition at 150 g/ha postemergence treatment measured after 15 days by Greenhouse test; assay type: functional; details: post-emergence, 360 h, read-out: GI; summary of the method: as §1
Echinochloa crus-galli [10] = assay: Herbicidal activity against Echinochloa crus-galli (barnyard grass) assessed as growth inhibition at 150 g/ha postemergence treatment measured after 15 days by Greenhouse test; assay type: functional; details: post-emergence, 360 h, read-out: GI; summary of the method: as §1
Brassica juncea [11] = assay: Herbicidal activity against Brassica juncea assessed as growth inhibition at 75 g/ha postemergence treatment measured after 15 days by Greenhouse test; assay type: functional; details: post-emergence, 360 h, read-out: GI; summary of the method: as §2
Abutilon theophrasti [12] = assay: Herbicidal activity against Abutilon theophrasti (velvetleaf) assessed as growth inhibition at 37.5 g/ha postemergence treatment measured after 15 days by Greenhouse test; assay type: functional; details: post-emergence, 360 h, read-out: GI; summary of the method: as §2
[13] = target: T1, Protoporphyrinogen oxidase (Homo sapiens) (UniProt P50336); assay: Inhibition of Homo sapiens (human) recombinant protoporphyrinogen oxidase by fluorescence detection
T1 sequence (whole entry): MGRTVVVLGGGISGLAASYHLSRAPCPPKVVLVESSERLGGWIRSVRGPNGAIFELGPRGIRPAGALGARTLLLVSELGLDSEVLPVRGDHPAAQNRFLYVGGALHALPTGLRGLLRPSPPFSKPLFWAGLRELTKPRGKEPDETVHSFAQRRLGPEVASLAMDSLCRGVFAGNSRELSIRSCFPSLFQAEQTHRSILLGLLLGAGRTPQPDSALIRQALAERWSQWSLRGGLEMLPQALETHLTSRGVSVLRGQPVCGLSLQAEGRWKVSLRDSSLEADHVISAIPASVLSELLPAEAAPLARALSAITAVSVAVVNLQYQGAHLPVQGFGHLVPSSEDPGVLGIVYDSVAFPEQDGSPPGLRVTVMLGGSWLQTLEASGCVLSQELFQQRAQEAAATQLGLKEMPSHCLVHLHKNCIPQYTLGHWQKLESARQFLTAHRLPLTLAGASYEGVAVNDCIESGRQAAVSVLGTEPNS

Eclipta prostrata [14] = assay: Herbicidal activity against Eclipta prostrata assessed as growth inhibition at 75 g/ha postemergence treatment measured after 15 days by Greenhouse test; assay type: functional; details: post-emergence, 360 h, read-out: GI; summary of the method: as §2
Abutilon theophrasti [15] = assay: Herbicidal activity against Abutilon theophrasti (velvetleaf) assessed as growth inhibition at 75 g/ha postemergence treatment measured after 15 days by Greenhouse test; assay type: functional; details: post-emergence, 360 h, read-out: GI; summary of the method: as §2
Eclipta prostrata [16] = assay: Herbicidal activity against Eclipta prostrata assessed as growth inhibition at 37.5 g/ha postemergence treatment measured after 15 days by Greenhouse test; assay type: functional; details: post-emergence, 360 h, read-out: GI; summary of the method: as §2
Brassica juncea [17] = assay: Herbicidal activity against Brassica juncea assessed as growth inhibition at 150 g/ha postemergence treatment measured after 15 days by Greenhouse test; assay type: functional; details: post-emergence, 360 h, read-out: GI; summary of the method: as §1
Setaria faberi [18] = assay: Herbicidal activity against Setaria faberi (Giant Foxtail) assessed as growth inhibition at 150 g/ha postemergence treatment measured after 15 days by Greenhouse test; assay type: functional; details: post-emergence, 360 h, read-out: GI; summary of the method: as §1
Abutilon theophrasti [19] = assay: Herbicidal activity against Abutilon theophrasti (velvetleaf) assessed as growth inhibition at 150 g/ha postemergence treatment measured after 15 days by Greenhouse test; assay type: functional; details: post-emergence, 360 h, read-out: GI; summary of the method: as §1
Setaria faberi [20] = assay: Herbicidal activity against Setaria faberi (Giant Foxtail) assessed as growth inhibition at 75 g/ha postemergence treatment measured after 15 days by Greenhouse test; assay type: functional; details: post-emergence, 360 h, read-out: GI; summary of the method: as §2
Amaranthus retroflexus [21] = assay: Herbicidal activity against Amaranthus retroflexus assessed as growth inhibition at 75 g/ha postemergence treatment measured after 15 days by Greenhouse test; assay type: functional; details: post-emergence, 360 h, read-out: GI; summary of the method: as §2
Brassica juncea [22] = assay: Herbicidal activity against Brassica juncea assessed as growth inhibition at 37.5 g/ha postemergence treatment measured after 15 days by Greenhouse test; assay type: functional; details: post-emergence, 360 h, read-out: GI; summary of the method: as §2

**Q.** Which results are given for Cc1nn(-c2cc(NS(C)(=O)=O)c(Cl)cc2Cl)c(=O)n1C(F)F [SULFENTRAZONE]?
**A.** inhibition of growth at 150 g/ha (Amaranthus retroflexus [1]): 80%; inhibition of growth at 37.5 g/ha (Echinochloa crus-galli [2]): 50%; inhibition of growth at 75 g/ha (Digitaria sanguinalis [3]): 50%; inhibition of growth at 37.5 g/ha (Setaria faberi [4]): < 50%; inhibition of growth at 150 g/ha (Digitaria sanguinalis [5]): 60%; inhibition of growth at 37.5 g/ha (Digitaria sanguinalis [6]): 50%; inhibition of growth at 37.5 g/ha (Amaranthus retroflexus [7]): 80%; inhibition of growth at 75 g/ha (Echinochloa crus-galli [8]): 50%; inhibition of growth at 150 g/ha (Eclipta prostrata [9]): 80%; inhibition of growth at 150 g/ha (Echinochloa crus-galli [10]): 60%; inhibition of growth at 75 g/ha (Brassica juncea [11]): 80%; inhibition of growth at 37.5 g/ha (Abutilon theophrasti [12]): 80%; Ki [13]: 0.72 µM; inhibition of growth at 75 g/ha (Eclipta prostrata [14]): 80%; inhibition of growth at 75 g/ha (Abutilon theophrasti [15]): 80%; inhibition of growth at 37.5 g/ha (Eclipta prostrata [16]): 80%; inhibition of growth at 150 g/ha (Brassica juncea [17]): 80%; inhibition of growth at 150 g/ha (Setaria faberi [18]): < 50%; inhibition of growth at 150 g/ha (Abutilon theophrasti [19]): 80%; inhibition of growth at 75 g/ha (Setaria faberi [20]): < 50%; inhibition of growth at 75 g/ha (Amaranthus retroflexus [21]): 80%; inhibition of growth at 37.5 g/ha (Brassica juncea [22]): 60%
